Compound activity: PubChem, several laboratories
Only some compounds are listed: those with a hit (about 29% of all), similar ones and a draw of the others.
CYP2C19 inhib – human CYP2C19 inhibition. actives 21% (n = 96,000). CYP2C19 Supersomes, luciferin-H EGE luminescence, 30 min. P33261. inhibition, % at 5 µM. AID 778;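 active = CYP2C19 inhibition above a set limit at 5 µM in the primary screen, cut at about 50% in these data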
CYP2C9 activ – increases human cytochrome P450 2C9 activity; P11712; recombinant CYP2C9, luciferin-H conversion, luminescence; stronger effect = higher value; factor 1 = untreated enzyme, 0 = blocked; activation factor at 5 µM; actives 1.4% (n = 96,000); AID 1024;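 active = activation factor of 2 or more for CYP2C9 at a 5 µM dose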
Target sequence (P11712 whole entry, looked up): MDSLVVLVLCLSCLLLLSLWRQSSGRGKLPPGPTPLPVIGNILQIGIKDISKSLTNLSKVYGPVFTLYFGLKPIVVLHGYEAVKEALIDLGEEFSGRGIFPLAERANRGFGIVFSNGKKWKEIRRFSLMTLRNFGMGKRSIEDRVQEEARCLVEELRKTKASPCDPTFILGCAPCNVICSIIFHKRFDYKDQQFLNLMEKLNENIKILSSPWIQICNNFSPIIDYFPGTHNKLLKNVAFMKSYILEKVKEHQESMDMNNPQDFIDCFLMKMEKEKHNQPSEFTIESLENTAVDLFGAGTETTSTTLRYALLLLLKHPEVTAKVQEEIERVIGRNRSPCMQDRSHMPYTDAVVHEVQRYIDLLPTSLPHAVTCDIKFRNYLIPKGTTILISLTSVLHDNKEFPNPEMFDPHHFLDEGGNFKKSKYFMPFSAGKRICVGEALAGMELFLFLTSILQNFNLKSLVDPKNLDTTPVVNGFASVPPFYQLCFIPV
Ecoli tolC – growth inhibitors of E. coli BW25113 tolC mutant | OD615 | growth inhibition, % at 10 µM (by protocol) | AID 573 | actives 2.2% (n = 65,000);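 active = growth inhibition at or above a cutoff equal to the mean over every tested compound plus 3 SD, cut at about 60% in these data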;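 note: growth measured after 20 h incubation at 37 °C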
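Test system: tolC-deleted E. coli BW25113 | Medium: LB with kanamycin 50 µg/mL | Compound dosing: Single concentration, 10 µM final per compound | Schedule: 37 °C, 20 h exposure | Measured by: OD at 615 nm | Evaluation: Percent growth inhibition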
E coli WT exp – growth inhibitors of E. coli BW25113 wild type | growth inhibition, % at 100 µM | OD600 absorbance | actives 0.15% (n = 98,000) | AID 710;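 active = growth inhibition above about 50% at one test dose, limit read from the data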;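 note: growth measured after 20 h incubation at 37 °C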
CYP2C19 activ – increases human CYP2C19 enzyme activity | recombinant CYP2C19, luciferin-H EGE luminescence; stronger effect = higher value; 0 = fully inhibited enzyme, 1 = untreated enzyme | activation factor at 5 µM | 96,000 tested, under 10 active;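 active = activation factor of at least 2 at 5 µM in the primary screen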
CYP2C9 inhib – human CYP2C9 inhibition. actives 20% (n = 96,000). inhibition, % at 5 µM. AID 777. CYP2C9 Supersomes, luciferin-H conversion, luminescence;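 active = blocking of liver enzyme CYP2C9 beyond about 50% at 5 µM, limit read from the data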
A number is an active result; n = inactive; x = no result given.

SMILES	CYP2C19 inhib	CYP2C9 activ	Ecoli tolC	E coli WT exp	CYP2C19 activ	CYP2C9 inhib
Cc1ccc(Oc2ccccc2/C=C/C(=O)O)cc1	n	n	x	n	n	n
Nc1nc(C2CCCN2S(=O)(=O)c2ccc(Cl)cc2)cs1 (stereo not given)	80	n	n	n	n	n
CC1(C)CC(=O)C2=C(C1)N(c1ccc(F)cc1)C(=O)C2(O)C(F)(F)F (stereo not given)	50.4	n	x	n	n	n
Cc1cc(N(CN2CCCC2=O)C(=O)c2ccccc2)no1	n	n	n	n	n	n
COc1cc2[nH]c(=O)n(CCCCCC(=O)N3CCN(c4ccccn4)CC3)c(=O)c2cc1OC	n	n	n	n	n	n
COC(=O)c1ccc(CSc2ccc3nnc(-c4cccc(F)c4)n3n2)o1	n	n	n	n	n	83
Cc1ccc(C)c(OCCCCn2ccnc2)c1	98	n	x	n	n	93
CCN1C(=O)c2cccc3cccc1c23	n	4.1	n	n	n	n
O=C(Nc1ccn(Cc2ccccc2F)n1)c1ccc(COc2cc(Cl)ccc2Cl)o1	61	n	x	n	n	91
Cc1ccc(Nc2nc(-c3sc(NC(=O)c4ccco4)nc3C)cs2)cc1	n	n	x	n	n	n
O=C(CCC1CCCC1)Nc1ccc(Br)cn1	n	n	n	n	n	n
CN=C1CC(C)(C)CC(=O)/C1=C(/O)CCC(=O)NC	x	x	n	n	x	x
COC(=O)c1nc2nc(C)cc(=O)n2[nH]1	n	n	x	n	n	n
CCS(=O)(=O)c1ccc2oc(SCC(=O)NC(C)C3CC4CCC3C4)nc2c1 (stereo not given)	n	n	x	n	n	n
COCCn1c(SC)nnc1-c1c[nH]c2ccccc12	52	n	n	n	n	n
CCOc1cc(S(=O)(=O)n2cc(-c3ccc(F)cc3)c(N)n2)cc(OCC)c1OCC	n	n	63	n	n	75
O=C(NC1CCCC1)c1ccc(CS(=O)(=O)c2ccc(Br)cc2)o1	n	n	n	n	n	86.2
CCOc1ccc(-c2nnn(CC(=O)NCc3ccc(F)cc3)n2)cc1OCC	65	n	n	n	n	n
CCOC(=O)C1=NN(N=O)C2(CC(=O)N(c3cc(C)cc(C)c3)C2=O)C1 (stereo not given)	n	n	x	n	n	n
CCOC(=O)c1cccc(C(=O)OCC)n1	n	n	n	n	n	n
COc1ccc(Cl)cc1Nc1nc(N)nc(C(F)(F)F)n1	n	n	x	n	n	n
COc1nc(N/N=C/c2ccccc2F)nc(N2CCCCC2)n1	n	n	x	n	n	n
CCn1nnnc1NCc1ccc(N2CCCC2)cc1	79.3	n	n	n	n	81.4
Cc1cccc(NC(=S)N2N=CCC2c2ccccc2)c1 (stereo not given)	n	n	x	n	n	n
Cc1cc(C)n(-c2nc3ccccc3nc2N2CCN(S(=O)(=O)c3ccc(F)c(C)c3)CC2)n1	n	n	n	n	n	50
SMILES	CYP2C19 inhib	CYP2C9 activ	Ecoli tolC	E coli WT exp	CYP2C19 activ	CYP2C9 inhib
Cn1c(NC(=O)c2ccc(F)c(F)c2)cc(=O)n(C)c1=O	n	n	n	n	n	n
Cc1cc(C)n2nc(C(=O)Nc3ccc4c(c3)OCO4)cc2n1	n	n	x	n	n	n
CCC(C(=O)NCc1ccccc1OC)n1nc(C)n2c(cc3occc32)c1=O (stereo not given)	56	n	x	n	n	63
C(=N\c1ncnc2sccc12)/NOCc1ccccc1	84	n	x	n	n	56
CC(C)Cc1nnc(NS(=O)(=O)Cc2ccccc2)s1	n	n	x	n	n	63
O=C1C2C(c3ccccc3)C=CC(c3ccccc3)C2C(=O)N1c1ccncc1 (stereo not given)	97	n	x	n	n	82
Cn1c(SCc2cccnc2)nc2cccnc21	n	n	n	n	n	n
CC(C)OP(=O)(OC(C)C)C(NC(=O)c1cccc([N+](=O)[O-])c1)C(N)=O (stereo not given)	n	n	x	n	n	n
